Source: PubChem BioAssay
This is a sample that favours compounds with a hit; in the whole collection about 3.8% have one here.
KCNQ1 inh: inhibitors of human KCNQ1 channel, primary screen, cell-based, thallium flux, high-throughput; B-score at 10 µM; actives 1.3% (n = 310,000); CHO-K1 KCNQ1, FluxOR thallium flux fluorescence; hits give high values;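 active = compounds whose thallium flux B-score, printed positive for inhibition, exceeds three library SD while starting fluorescence stays within three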;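 note: channel opened by potassium depolarization with thallium stimulus after 20 min compound exposure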
hERG rescue: hERG rescue from dofetilide block, primary screen, cell-based, CHO-hERG, FluxOR thallium flux, dofetilide IC70; Voltage-gated inwardly rectifying potassium channel KCNH2 (Homo sapiens), Q12809; dofetilide IC70 present; actives 0.51% (n = 310,000); activation (rescue from dofetilide block), less the hit threshold, % at 10 µM;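 active = activation above the mean of controls blocked by dofetilide plus 5 SD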;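 note: thallium influx through hERG after potassium depolarization seen as dye fluorescence rise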
KCNK9 inh: KCNK9 potassium channel inhibitors, primary screen, HEK293 cells, thallium flux | B-score at 10 µM | FluxOR thallium flux fluorescence; hits give low values | Potassium channel subfamily K member 9 (Homo sapiens), Q9NPC2 | actives 1.2% (n = 310,000);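 active = ratio B-score over 3 SD below the library mean, with starting fluorescence within 5 SD of its mean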;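 note: negative B-score means less thallium flux so channel inhibition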
Target sequence (Q9NPC2 whole entry, looked up): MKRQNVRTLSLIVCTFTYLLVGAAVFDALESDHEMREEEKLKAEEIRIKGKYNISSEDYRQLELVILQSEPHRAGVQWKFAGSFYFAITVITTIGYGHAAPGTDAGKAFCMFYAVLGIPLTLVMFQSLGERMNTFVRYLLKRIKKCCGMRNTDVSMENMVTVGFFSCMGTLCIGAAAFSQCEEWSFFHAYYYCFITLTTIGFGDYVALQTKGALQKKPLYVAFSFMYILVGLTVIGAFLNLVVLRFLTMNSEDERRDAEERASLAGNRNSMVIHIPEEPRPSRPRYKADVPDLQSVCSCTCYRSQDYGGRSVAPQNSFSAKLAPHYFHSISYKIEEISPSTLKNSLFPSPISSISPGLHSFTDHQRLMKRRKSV
KCNK3 block: human KCNK3 channel inhibitors, primary screen, CHO cells, FluxOR thallium flux, B-score. B-score at 10 µM. actives 0.84% (n = 340,000). AID 602410, 2012. FluxOR fluorescence; hits give low values. Potassium channel subfamily K member 3 (Homo sapiens), O14649;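 active = B-score under library mean minus 4 SD, starting fluorescence ratio at most library mean plus 5 SD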;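 note: more negative B-score means stronger inhibition of thallium flux through KCNK3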
Kir21 block: inhibitors of mouse Kir2.1 inward-rectifier potassium channel; Inward rectifier potassium channel 2 (Mus musculus), P35561; HEK293-Kir2.1, FluxOR thallium flux fluorescence; hits give low values; B-score at 10 µM; actives 0.85% (n = 310,000); AID 1672, 2009;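 active = fluorescence ratio B-score at or below minus 3 SD of library scores, with starting-brightness B-score within 2 SD, cut at about -4.2 in these data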;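 note: channel flux triggered by added potassium and thallium sulfate stimulus; B-score of peak minus minimum fluorescence over baseline after thallium stimulus; more negative B-score means stronger Kir2.1 block with less thallium influx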
KCNQ1 act: potentiators or activators of KCNQ1 channel, primary screen, cell-based, thallium flux, high-throughput; Potassium voltage-gated channel subfamily KQT member 1 (Homo sapiens), P51787; CHO-K1 KCNQ1, thallium flux FluxOR fluorescence; hits give high values; B-score at 10 µM; actives 0.35% (n = 310,000); AID 2648, 2010;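 active = fluorescence ratio B-score, a plate-corrected score, at least three library SD, with initial intensity B-score within 5 SD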
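assay system = KCNQ1-transfected CHO-K1 cells | medium = assay buffer with matched DMSO | probe or stimulus = depolarizing K+/Tl+ stimulus, K2SO4 and Tl2SO4 each 12.5 mM in 5x stock | dosing = single dose | incubation = dye 90 min, compound 20 min, room temperature | detection = kinetic FluxOR fluorescence, 10 s baseline plus 110 s post-stimulus | evaluation = ratio B score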
KCNK3 confirm: retest of human KCNK3 channel inhibitors, confirmation, CHO cells, FluxOR thallium flux, triplicate. shares compounds with KCNK3 block. FluxOR fluorescence; 0% buffer, 100% carvedilol maximal block. ratio percent of control, % at 10 µM. actives 99% (n = 2,400);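 active = ratio percent of control, averaged over triplicates, above buffer control mean plus 5 SD, cut at about 64% in these data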;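 note: ratio is the fluorescence rise from min to max over baseline after thallium stimulus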
KCNK3 uninduced: thallium flux inhibition in non-induced cells, primary screen, counter-screen for KCNK3 inhibitor project, cell-based, non-induced KCNK3 line, FluxOR thallium, triplicate. non-induced KCNK3 parental cells; hits give low values. shares compounds with KCNK3 block. thallium flux ratio (lower = more inhibition) at 10 µM. actives 40% (n = 2,400);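 active = thallium flux ratio, averaged over three wells, more than 5 SD below the buffer control mean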;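 note: host cells are CHO cells without KCNK3 induction; ratio is peak minus trough fluorescence over baseline then normalized to buffer controls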
Active calls of the source: *; i = inactive; nt = no result given.

SMILES	KCNQ1 inh	hERG rescue	KCNK9 inh	KCNK3 block	Kir21 block	KCNQ1 act	KCNK3 confirm	KCNK3 uninduced
Cc1cc(C)cc(NC(=S)Nc2ccc(Cl)c(Cl)c2)c1	12*	-17.7	i	-13.6*	-2.01	i	145.7*	0.107*
Cc1noc(C)c1COc1cccc(C(=O)Oc2ccc3c(c2)OCO3)c1	i	-10.6	i	-8.84*	-0.78	i	96.0*	i
CCC(=NCc1ccco1)c1c(C(F)(F)F)[nH]n(-c2nc3ccccc3s2)c1=O	i	-15.7	i	-9.05*	2.05	i	114.0*	i
COc1cc(CC(=O)N(C)CC(=O)Nc2ccc(Cl)c(C(F)(F)F)c2)cc(OC)c1OC	i	-7.9	i	-9.2*	0.56	i	113.3*	i
Clc1cccc(OCc2nnc(-c3ccccc3Br)o2)c1	i	-12.9	i	-10.6*	0.31	i	104.7*	i
Cc1c(C(=O)N2CCCC2)c(S(=O)(=O)N2CCN(c3ccccc3F)CC2)c(C)n1C	i	-9.3	i	i	0.69	i	nt	nt
O=C(Nc1ccccc1N1CCCCC1)c1cccc(OC(F)F)c1	i	-7.9	i	-10.2*	-0.22	i	116.7*	0.15*
COC(=O)c1sc(S(=O)(=O)Nc2c(C)nn(C)c2C)c(C(=O)OC)c1C	nt	nt	nt	i	nt	nt	nt	nt
CCOC(=O)c1ccc(NC(=O)CSCc2ccco2)cc1	i	-22.2	i	-9.17*	-1.6	i	91.3*	i
Cc1noc(C)c1COc1cccc(C(=O)OCCOc2ccc(F)cc2)c1	i	-7.9	i	-14.3*	0.59	i	116.0*	i
O=C(c1ccc(-n2cncn2)c([N+](=O)[O-])c1)N1CCN(S(=O)(=O)c2ccc(F)c(F)c2)CC1	i	-12.0	i	i	-2.54	i	nt	nt
CCCCC[C@H]1CN(Cc2ccc(OC)cc2)C(=O)[C@@H]1CC(=O)NCc1ccccc1	i	-7.5	i	i	-0.3	i	nt	nt
Cc1ccc(C(=O)O)cc1NC(=O)c1ccc2c(c1)C(=O)N(c1ccc([N+](=O)[O-])cc1)C2=O	i	-0.3	i	i	0.43	i	nt	nt
CC(C)(C)OC(=O)C[C@H]1C/C=C\C[C@H](CC(=O)NCCO)C(=O)NCCOC1=O	nt	nt	nt	i	nt	nt	nt	nt
Cc1oc(-c2cccc(Cl)c2)nc1CN1CCCC(C(=O)NC(C)c2ccc3c(c2)OCCO3)C1 (centres undefined)	i	-13.5	i	-10.8*	0.35	i	127.3*	0.119*
Fc1ccc(CN2CCC(Cc3ccccc3)CC2)cc1F	i	-8.7	i	i	-1.48	i	nt	nt
COc1ccc(-n2cc(-c3ccccc3)c3c(=O)[nH]cnc32)cc1	i	-6.3	i	i	0.21	i	nt	nt
Cc1nn(-c2cccc(C(F)(F)F)c2)c(=O)c2ccccc12	i	-3.4	i	-8.97*	1.53	i	114.3*	0.16*
CCc1ccccc1Nc1nc(N)nc(COC(=O)C2CCN(C(=O)c3ccc(F)cc3)CC2)n1	nt	nt	nt	i	nt	nt	nt	nt
N=c1n(Cc2ccc(Cl)cc2)c2ccccc2n1CC(O)COc1ccccc1 (centres undefined)	i	-23.6	i	-11.9*	-9.61*	i	123.0*	i
Cc1nn(C)c(C)c1/C=N/NC(=O)C(C)(C)Oc1ccc(Cl)cc1	i	-7.3	i	i	1.04	i	nt	nt
